Data reported in ChEMBL document CHEMBL3272093, “Antibacterial halogenoacetyl derivatives of amino acids and simple peptides” (1977).
In brackets after ≈: the same amount, converted by molar mass. Activity calls are given as the source filed them. No cut-off for these calls is given here.

Legend:
[1] = system: Escherichia coli; test: Antibacterial activity against Escherichia coli assessed as inhibition of growth after 18 hrs by broth culture method; format: functional
Method in brief: (§1)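 Broth dilution in 0.5 mL Sensitivity Test Broth, inoculated with 0.2 mL of a 10^-4 dilution of an 18-h broth culture. MIC read after 18-h incubation as the lowest concentration preventing growth.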

[2] = target: T1, D-alanyl-D-alanine carboxypeptidase DacA (Geobacillus stearothermophilus) (UniProt Q05523); test: Inhibition of Bacillus stearothermophilus DD-carboxypeptidase using UDP-N-acetylmuramyl-L-alanyl-meso-diaminopimeloyl-D-alanyl-D-alanine as substrate at 10 to 100 ug/ml
T1 sequence (whole entry): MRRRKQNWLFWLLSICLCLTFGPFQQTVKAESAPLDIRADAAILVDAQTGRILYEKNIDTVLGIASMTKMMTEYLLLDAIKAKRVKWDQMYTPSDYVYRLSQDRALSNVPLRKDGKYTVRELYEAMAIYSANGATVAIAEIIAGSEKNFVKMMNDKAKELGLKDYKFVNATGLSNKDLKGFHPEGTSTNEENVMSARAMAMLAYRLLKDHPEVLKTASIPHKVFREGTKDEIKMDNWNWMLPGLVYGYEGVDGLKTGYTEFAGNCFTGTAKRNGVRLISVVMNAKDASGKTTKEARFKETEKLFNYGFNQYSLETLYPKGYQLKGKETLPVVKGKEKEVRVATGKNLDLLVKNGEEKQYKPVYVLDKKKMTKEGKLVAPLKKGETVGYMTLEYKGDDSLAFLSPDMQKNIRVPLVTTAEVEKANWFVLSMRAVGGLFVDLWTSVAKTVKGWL
Method in brief: (§2)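 Enzymes tested for release of D-alanine, measured with D-amino acid oxidase. Compounds assayed at 10 and 100 μg/mL. Substrates: Ac2-L-Lys-D-Ala-D-Ala for the Streptomyces R61 enzyme; UDP-N-acetylmuramyl-L-alanyl-meso-diaminopimeloyl-D-alanyl-D-alanine for the B. stearothermophilus and S. typhimurium enzymes.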

[3] = target: D-alanyl-D-alanine carboxypeptidase (Streptomyces sp. R61) (UniProt P15555); test: Inhibition of Streptomyces R61 DD-carboxypeptidase using Ac2-L-Lys-D-Ala-D-Ala as substrate at 10 to 100 ug/ml; method in brief: as §2
[4] = system: Staphylococcus aureus; test: Antibacterial activity against Staphylococcus aureus assessed as inhibition of growth after 18 hrs by broth culture method; format: functional; method in brief: as §1
[5] = system: Salmonella enterica subsp. enterica serovar Typhimurium; test: Inhibition of Salmonella typhimurium DD-carboxypeptidase using UDP-N-acetylmuramyl-L-alanyl-meso-diaminopimeloyl-D-alanyl-D-alanine as substrate at 10 to 100 ug/ml; method in brief: as §2

Sequence of D-alanyl-D-alanine carboxypeptidase (Streptomyces sp. R61) (P15555 whole entry): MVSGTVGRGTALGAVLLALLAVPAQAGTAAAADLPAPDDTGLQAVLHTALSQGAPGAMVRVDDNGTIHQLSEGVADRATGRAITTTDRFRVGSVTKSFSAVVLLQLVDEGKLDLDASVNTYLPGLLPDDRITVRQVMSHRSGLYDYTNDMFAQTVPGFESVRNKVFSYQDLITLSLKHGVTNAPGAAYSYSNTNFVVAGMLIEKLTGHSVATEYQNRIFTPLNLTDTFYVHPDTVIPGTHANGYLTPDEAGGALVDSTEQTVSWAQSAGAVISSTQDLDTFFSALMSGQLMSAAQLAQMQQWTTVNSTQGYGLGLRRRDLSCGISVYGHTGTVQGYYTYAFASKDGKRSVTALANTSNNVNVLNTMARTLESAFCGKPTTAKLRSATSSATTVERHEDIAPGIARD

| Compound | MIC [1] [µg/mL] | inhibition [2] | inhibition [3] | MIC [4] [µg/mL] | inhibition [5] |
| --- | --- | --- | --- | --- | --- |
| O=C(O)CCCCNC(=O)CI | 500 (≈ 1750 µM) | inactive | inactive | 125 (≈ 438 µM) | inactive |
| C[C@@H](NC(=O)[C@H](CCCCN)NC(=O)CI)C(=O)N[C@H](C)C(=O)OC(C)(C)C.Cc1ccc(S(=O)(=O)O)cc1 | > 500 | inactive | inactive | 250 | inactive |
| C[C@@H](NC(=O)[C@@H](C)NC(=O)CI)C(=O)O | > 500 | inactive | inactive | 500 (≈ 1520 µM) | inactive |
| CC(C)(C)OC(=O)CCCCNC(=O)[C@H](CCCCN1C(=O)c2ccccc2C1=O)NC(=O)CI.O | > 500 | inactive | inactive | > 500 | inactive |
| C[C@@H](NC(=O)[C@H](CCCCN1C(=O)c2ccccc2C1=O)NC(=O)CI)C(=O)N[C@H](C)C(=O)OC(C)(C)C | > 500 | inactive | inactive | 62 (≈ 96.5 µM) | inactive |
| C[C@@H](NC(=O)CI)C(=O)N[C@H](C)C(=O)OC(C)(C)C | > 500 | inactive | inactive | 31 (≈ 80.7 µM) | inactive |
| C[C@@H](NC(=O)[C@@H](C)NC(=O)[C@H](CCCCN1C(=O)c2ccccc2C1=O)NC(=O)CI)C(=O)O | > 500 | inactive | inactive | 500 (≈ 853 µM) | inactive |
| C[C@@H](NC(=O)[C@@H](C)NC(=O)[C@@H](N)CCCCNC(=O)CI)C(=O)O.O=C(O)C(F)(F)F | > 500 | inactive | inactive | 500 | inactive |
| C[C@@H](NC(=O)[C@@H](C)NC(=O)CBr)C(=O)O | > 500 | inactive | inactive | 500 (≈ 1780 µM) | inactive |
| C[C@@H](NC(=O)CI)C(=O)N[C@H](CCC(=O)O)C(=O)O | > 500 | inactive | inactive | 500 (≈ 1290 µM) | inactive |
| C[C@@H](NC(=O)CI)C(=O)OC(C)(C)C | > 500 | inactive | inactive | 31 (≈ 99 µM) | inactive |
| O=C(O)CCCCNC(=O)[C@H](CCCCN1C(=O)c2ccccc2C1=O)NC(=O)CI | > 500 | inactive | inactive | > 500 | inactive |
| C[C@@H](NC(=O)[C@@H](C)NC(=O)[C@H](CCCCN1C(=O)CCC1=O)NC(=O)CI)C(=O)O | > 500 | inactive | inactive | 500 (≈ 929 µM) | inactive |
| C[C@@H](NC(=O)CI)C(=O)N[C@H](C)C(=O)OCc1ccccc1 | > 500 | inactive | inactive | 7.5 (≈ 17.9 µM) | inactive |
| C[C@@H](NC(=O)CBr)C(=O)N[C@H](C)C(=O)OC(C)(C)C | > 500 | inactive | inactive | 62 (≈ 184 µM) | inactive |
| C[C@@H](NC(=O)[C@@H](C)NC(=O)[C@H](CCCCN)NC(=O)CI)C(=O)O.O=C(O)C(F)(F)F | > 500 | inactive | inactive | > 500 | inactive |
| C[C@@H](NC(=O)[C@@H](C)NC(=O)[C@H](CCCCN)NC(=O)CBr)C(=O)O.O=C(O)C(F)(F)F | > 500 | inactive | inactive | > 500 | inactive |

Further lines, results first:

| MIC [1] [µg/mL] | inhibition [2] | inhibition [3] | MIC [4] [µg/mL] | inhibition [5] | Compound |
| --- | --- | --- | --- | --- | --- |
| > 500 | inactive | inactive | 250 (≈ 388 µM) | inactive | C[C@@H](NC(=O)[C@H](CCCCN1C(=O)c2ccccc2C1=O)NC(=O)CI)C(=O)N[C@H](CCC(=O)O)C(=O)O |
| > 500 | inactive | inactive | 62 (≈ 81.9 µM) | inactive | C[C@@H](NC(=O)[C@H](CCCCN1C(=O)c2ccccc2C1=O)NC(=O)CI)C(=O)N[C@H](CCC(=O)OC(C)(C)C)C(=O)OC(C)(C)C |
| > 500 | inactive | inactive | 62 (≈ 125 µM) | inactive | C[C@@H](NC(=O)[C@H](CCCCNC(=O)OC(C)(C)C)NC(=O)CBr)C(=O)OC(C)(C)C |
| > 500 | inactive | inactive | > 500 | inactive | C[C@@H](NC(=O)[C@H](CCCCN)NC(=O)CBr)C(=O)O.O=C(O)C(F)(F)F |
| > 500 | inactive | inactive | 500 (≈ 902 µM) | inactive | CC(=O)NCCCC[C@H](NC(=O)CI)C(=O)N[C@H](C)C(=O)N[C@H](C)C(=O)OC(C)(C)C |
| > 500 | inactive | inactive | 31 (≈ 62.2 µM) | inactive | C[C@@H](NC(=O)CI)C(=O)N[C@H](CCC(=O)OC(C)(C)C)C(=O)OC(C)(C)C |
| > 500 | inactive | inactive | 15 (≈ 27.7 µM) | inactive | C[C@@H](NC(=O)[C@H](CCCCNC(=O)OC(C)(C)C)NC(=O)CI)C(=O)OC(C)(C)C |
| 500 (≈ 1440 µM) | inactive | inactive | 7.5 (≈ 21.6 µM) | inactive | O=C(CI)NCCC(=O)OCc1ccccc1 |
| > 500 | inactive | inactive | 125 (≈ 204 µM) | inactive | C[C@@H](NC(=O)[C@H](CCCCNC(=O)CI)NC(=O)OC(C)(C)C)C(=O)N[C@H](C)C(=O)OC(C)(C)C |
| > 500 | inactive | inactive | > 500 | inactive | C[C@@H](NC(=O)[C@H](CCCCN)NC(=O)CI)C(=O)O.O=C(O)C(F)(F)F |
| > 500 | inactive | inactive | > 500 | inactive | C[C@@H](NC(=O)[C@H](CCCCN1C(=O)CCC1=O)NC(=O)CI)C(=O)N[C@H](C)C(=O)OC(C)(C)C |
| 500 (≈ 1470 µM) | inactive | inactive | 7.5 (≈ 22 µM) | inactive | CC(C)(C)OC(=O)CCCCNC(=O)CI |
| 7.5 (≈ 25.1 µM) | inactive | inactive | 3.7 (≈ 12.4 µM) | inactive | COC(=O)CCCCNC(=O)CI |
| 62 (≈ 159 µM) | inactive | inactive | 3.7 (≈ 9.51 µM) | inactive | O=C(CI)NCCCCCC(=O)OCc1ccccc1 |
| 62 (≈ 159 µM) | inactive | inactive | 0.9 (≈ 2.31 µM) | inactive | O=C(CI)NCC(=O)NCC(=O)OCc1ccccc1 |
| 250 (≈ 692 µM) | inactive | inactive | 7.5 (≈ 20.8 µM) | inactive | O=C(CI)NCCCC(=O)OCc1ccccc1 |
| 500 (≈ 816 µM) | inactive | inactive | 250 (≈ 408 µM) | inactive | C[C@@H](NC(=O)[C@H](CCCCNC(=O)OC(C)(C)C)NC(=O)CI)C(=O)N[C@H](C)C(=O)OC(C)(C)C |
| 500 (≈ 884 µM) | inactive | inactive | 500 (≈ 884 µM) | inactive | C[C@@H](NC(=O)[C@H](CCCCNC(=O)OC(C)(C)C)NC(=O)CBr)C(=O)N[C@H](C)C(=O)OC(C)(C)C |
| 62 (≈ 165 µM) | inactive | inactive | < 0.4 | inactive | O=C(CI)NCCCCC(=O)OCc1ccccc1 |
| 125 (≈ 375 µM) | inactive | inactive | 7.5 (≈ 22.5 µM) | inactive | O=C(CI)NCC(=O)OCc1ccccc1 |
